Assay [1] is described as follows: inhibitors of TNFa-induced NFkB p65 translocation, primary screen, imaging, HUVEC, MLSMR starter and 10KST1 sets (AID 438;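 active means inhibition above 20% together with a positive visual image hit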;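 further: compound added about 3h40 before a 20 min TNFalpha stimulation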;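 on inhibition: signal is the nuclear over cytoplasmic p65 intensity ratio per well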). The conditions noted are these: HUVEC TNFa-induced p65 nuclear translocation; cell count: measured here: nuclei count (cytotoxicity indicator), at 2.08 µM; inhibition: at 2 µM, stronger effect = higher value, 0% TNFa-plus-vehicle, 100% no-TNFa wells.
A short description of assay [2]: reduction of polyQ htt aggregates in cells – imaging, exon1htt(103Q)mCFP cells, high-content imaging, primary screen (AID 483;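 active means visual image review flags a hit and inhibition of aggregation exceeds 20%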;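 further: compound exposure lasted 3 days before fixation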;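 on nuclei count: percent of the per-plate median nuclei count of sample wells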). The note with it: exon1htt(103Q)mCFP cell line, aggregate imaging, at 2 µM; inhibition of aggregation: stronger effect = higher value; nuclei count: measured here: cell count, toxicity.
Assay [3] can be described thus: endothelial E-selectin expression blockers – imaging, HUVEC, immunofluorescence, MLSMR starter and 10KST1 sets, primary screen (AID 487;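 active means visually confirmed hit in the image check and inhibition above 20%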;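 on inhibition: signal is fraction of cell area covered by stained E-selectin grains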;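 on nuclei count: 100% = median nuclei count of all wells on the same plate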). The note with it: HUVEC TNFalpha-induced E-selectin immunofluorescence imaging, at 2 µM; inhibition: stronger effect = higher value; nuclei count: measured here: cell number, toxicity.
For assay [4], the target named is Voltage-gated potassium channel subunit beta-2 (Rattus norvegicus) (UniProt P62483). Briefly: inhibitors of rat Kvbeta2 reductase activity – biochemical, NADPH fluorescence, primary screen (AID 622;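 active means fluorescence slope higher than the sample average by over 3 SD, cut at about -0.22 in these data, passing the limit was not always enough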;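 further: slope of raw intensity against log time taken from 70 to 1610 s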). The note with it: recombinant KvBeta, 4-cyanobenzaldehyde reduction, at 10 µM, stronger effect = higher value.
Voltage-gated potassium channel subunit beta-2 (Rattus norvegicus), sequence (P62483 whole entry, looked up): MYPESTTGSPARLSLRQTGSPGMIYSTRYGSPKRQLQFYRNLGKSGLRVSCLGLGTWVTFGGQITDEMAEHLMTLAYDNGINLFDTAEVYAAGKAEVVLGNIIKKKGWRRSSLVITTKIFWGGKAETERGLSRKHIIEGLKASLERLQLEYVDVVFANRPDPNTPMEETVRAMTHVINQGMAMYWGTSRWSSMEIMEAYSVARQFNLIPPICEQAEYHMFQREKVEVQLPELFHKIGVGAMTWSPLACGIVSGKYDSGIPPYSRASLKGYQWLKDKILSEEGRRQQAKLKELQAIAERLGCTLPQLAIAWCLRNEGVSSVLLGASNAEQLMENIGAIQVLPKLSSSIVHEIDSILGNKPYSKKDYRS
Assay [5] shares this target. Briefly: enhancers of rat Kvbeta2 NADPH turnover – biochemical, NADPH fluorescence, primary screen (AID 623;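 active means NADPH fluorescence slope more negative than the mean of all samples by about 3 SD, 99.7% confidence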;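 further: fluorescence intensity change per second fitted from 20 to 320 s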). The conditions noted are these: Recombinant KvBeta, NADPH fluorescence decrease slope, 10 min; at 10 µM; stronger effect = lower value.
In assay [6] the target is Muscarinic acetylcholine receptor M4 (Homo sapiens) (UniProt P08173). Briefly: M4-linked GIRK flux change, two-sided – cell-based, HEK293 M4/GIRK, thallium flux, BTC-AM, M4 allosteric agonist project, primary screen (AID 625;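 active means fluorescence slope after compound addition differing from the mean of all tested samples at 99.7% confidence, mostly higher but some lower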;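 further: thallium influx through GIRK channels coupled to M4 in HEK293 cells with BTC-AM dye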). The conditions noted are these: at 10 µM, actives lie on both sides. Put shortly:
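System: HEK293 cells with M4 receptor and GIRK channels | Incubation: Cells overnight at 37 °C, BTC-AM loading 1 h, reads 2 min total | Technique: Kinetic BTC-AM fluorescence sampled at 1 Hz, 10 s pre-addition baseline | Measure: Post-addition slope, 15–24 s, of baseline-normalized fluorescence | Control set: Carbachol positive, DMSO negative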

Assay [7] can be described thus: blockers of RIG-like receptor reporter activation – cell-based, Sendai virus stimulus, luciferase, 10K MLSCN set, TLR/RLR signaling modifier project, primary screen (AID 602276;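 active means inhibition at or above 50% at 10 µM; inactive means inhibition below 50%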;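 further: firefly luciferase from ISG56 promoter only with Renilla not read in this screen; 0% = Sendai virus plus DMSO and 100% = medium plus DMSO without virus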). The note with it: HEK293 RL24 IRF3 luciferase reporter, at 10 µM, stronger effect = higher value. A general note: A reporter such as luciferase makes a cellular process visible.
Assay [8] can be described thus: TLR3 IRF3 reporter activation blockers – cell-based, poly I:C stimulus, luciferase, 10K MLSCN set, primary screen (AID 602277). The note with it: HEK293-TLR3 RL24 IRF3 luciferase reporter, at 10 µM, stronger effect = higher value.

Calls of active or inactive are those of the source.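 How the source made its calls, unless noted: active means inhibition of the reporter signal at or above 50%; inactive means inhibition below 50%.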

Muscarinic acetylcholine receptor M4 (Homo sapiens), sequence (P08173 whole entry, looked up): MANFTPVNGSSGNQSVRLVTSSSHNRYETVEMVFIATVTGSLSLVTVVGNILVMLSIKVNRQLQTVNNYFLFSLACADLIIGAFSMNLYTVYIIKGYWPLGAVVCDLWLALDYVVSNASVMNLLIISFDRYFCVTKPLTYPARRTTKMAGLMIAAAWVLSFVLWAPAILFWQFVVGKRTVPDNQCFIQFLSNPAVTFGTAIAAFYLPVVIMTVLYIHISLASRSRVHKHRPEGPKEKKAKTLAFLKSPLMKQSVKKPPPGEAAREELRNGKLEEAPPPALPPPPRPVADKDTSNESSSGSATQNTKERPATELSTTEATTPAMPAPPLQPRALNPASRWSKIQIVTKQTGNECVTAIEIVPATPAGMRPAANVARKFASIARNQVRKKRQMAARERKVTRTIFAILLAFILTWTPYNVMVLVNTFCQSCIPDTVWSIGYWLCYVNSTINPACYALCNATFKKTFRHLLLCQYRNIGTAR

In the case of `Nc1nc2sc3c(c2c(=O)s1)CCCC3`, the cell count in assay [1] worked out at 194. Further, the inhibition is 0.2% (inactive) in assay [1], 18.8% (inactive) in assay [3], -10.3% (inactive) in assay [7] and -23.7% (inactive) in assay [8]. In assay [2], the inhibition of aggregation is -15.1% (inactive). The nuclei count was 55.3% in assay [2] and 90.7% in assay [3]. Also, the fluorescence slope is -0.525 (inactive) in assay [4] and 0.00365 (inactive) in assay [6]. In addition, the NADPH fluorescence slope in assay [5] is -0.0002 (inactive).
For the molecule `O=C(Cc1ccccc1)Nc1nnc(-c2cccs2)s1`, in assay [1], the cell count turned out to be 373. Further, the inhibition was -5.4% (inactive) in assay [1], -11.8% (inactive) in assay [3], 7.41% (inactive) in assay [7] and -69.9% (inactive) in assay [8]. Moreover, the inhibition of aggregation in assay [2] is -3.5% (inactive). In addition, the nuclei count in assay [2] is 115%; in assay [3] it was 130%. The figures for the fluorescence slope in assay [4] and in assay [6] were -0.521 (inactive) and 0.00894 (inactive), respectively. Moreover, the NADPH fluorescence slope in assay [5] was -1.2e-05 (inactive).
Regarding `COc1ccc(Cc2nn3c(-c4cc(OC)c(OC)c(OC)c4)nnc3s2)cc1`, the cell count in assay [1] was 552. Moreover, the inhibition in assay [1] was 7.6% (inactive); in assay [3], 20.8% (inactive); in assay [7], 14.7% (inactive); in assay [8], -1.58% (inactive). Besides, the inhibition of aggregation in assay [2] is 17.4% (inactive). The nuclei count in assay [2] is 95.1%; in assay [3], 103%. Further, the fluorescence slope in assay [4] is -0.254 (inactive); in assay [6] it was 0.00585 (inactive). Further, in assay [5], the NADPH fluorescence slope was -2.7e-05 (inactive).
On to `CN1C(=O)CC(C(=O)Nc2ccc(F)cc2)SC1=Nc1ccc2c(c1)OCO2` (centres undefined), for which, in assay [1], the cell count is 715. For the same molecule, the inhibition in assay [1] is -5.4% (inactive); in assay [3], -15.7% (inactive); in assay [7], 16.1% (inactive); in assay [8], 4.96% (inactive). In assay [2], the inhibition of aggregation is 11.5% (inactive). The nuclei count in assay [2] was 117%; in assay [3], 118%. In addition, the fluorescence slope was -0.269 (inactive) in assay [4] and 0.0044 (inactive) in assay [6]. Besides, in assay [5], the NADPH fluorescence slope was -3.8e-05 (inactive).
On to `Cc1cccc(-n2ncc3c(NCc4ccccn4)ncnc32)c1`, for which the cell count in assay [1] turned out to be 351. In addition, the inhibition in assay [1] is -16.8% (inactive); in assay [3], 0.4% (inactive); in assay [7] it was -33.2% (inactive); in assay [8], -129% (inactive). The inhibition of aggregation in assay [2] is 4.2% (inactive). The figures for the nuclei count in assay [2] and in assay [3] were 101% and 122%, respectively. The fluorescence slope was -0.592 (inactive) in assay [4] and 0.00598 (inactive) in assay [6]. For the same molecule, in assay [5], the NADPH fluorescence slope is -4.2e-05 (inactive).
For the molecule `O=C(Nc1ccccc1C(=O)NCC1CCCO1)c1ccco1` (centres undefined), the cell count in assay [1] worked out at 304. For the same molecule, the inhibition was -8% (inactive) in assay [1], -50.7% (inactive) in assay [3], 9.09% (inactive) in assay [7] and 15.4% (inactive) in assay [8]. The inhibition of aggregation in assay [2] is -23.2% (inactive). The nuclei count in assay [2] was 95.5%; in assay [3] it was 123%. Also, the fluorescence slope in assay [4] is -0.458 (inactive); in assay [6] it was 0.00531 (inactive). Besides, in assay [5], the NADPH fluorescence slope is 2.2e-05 (inactive).
For `Cc1nc(SCC(=O)Nc2ccccc2C(F)(F)F)c2c(=O)n(C)c(=O)n(C)c2n1`, the cell count in assay [1] amounted to 414. In addition, the inhibition in assay [1] is -4.7% (inactive); in assay [3] it was -111% (inactive); in assay [7], 7.4% (inactive); in assay [8] it was 13.5% (inactive). Moreover, the inhibition of aggregation in assay [2] is 1.1% (inactive). The nuclei count was found to be 120% in assay [2] and 121% in assay [3]. The fluorescence slope in assay [4] is -0.447 (inactive); in assay [6] it was 0.0097 (inactive). Moreover, in assay [5], the NADPH fluorescence slope is 8.7e-05 (inactive).
For the molecule `CCCN1CCN(C(=O)c2cn(CC(C)C)c(=O)c3cc(OC)c(OC)cc23)CC1`, the cell count in assay [1] was 566. For the same molecule, the inhibition in assay [1] was -25.1% (inactive); in assay [3] it was -9.9% (inactive); in assay [7], 15.6% (inactive); in assay [8], 20.6% (inactive). In addition, the inhibition of aggregation in assay [2] is -3.2% (inactive). Besides, the nuclei count in assay [2] was 113%; in assay [3] it was 105%. Further, the fluorescence slope in assay [4] is -0.441 (inactive); in assay [6], 0.00598 (inactive). In addition, the NADPH fluorescence slope in assay [5] was -4.3e-05 (inactive).
As to `COC(=O)C1=C(C)OC(N)=C(C#N)C1c1ccccc1` (centres undefined), the cell count in assay [1] came to 428. Moreover, the inhibition in assay [1] is 1.7% (inactive); in assay [3] it was -73.1% (inactive); in assay [7] it was 11.5% (inactive); in assay [8], 16.7% (inactive). Also, the inhibition of aggregation in assay [2] was 5.6% (inactive). In addition, the nuclei count in assay [2] was 114%; in assay [3], 116%. For the same molecule, the values for the fluorescence slope in assay [4] and in assay [6] were -0.568 (inactive) and 0.0048 (inactive), respectively. Further, the NADPH fluorescence slope in assay [5] was -6.5e-06 (inactive).
Regarding `CSc1nsc(SCC(=O)N2CCc3ccccc32)n1`, in assay [1], the cell count came out at 296. In addition, the inhibition in assay [1] is -3.5% (inactive); in assay [3] it was -98.3% (inactive); in assay [7], 5.46% (inactive); in assay [8], -2.99% (inactive). In addition, in assay [2], the inhibition of aggregation is 22.6% (inactive). Besides, the nuclei count in assay [2] was found to be 83.6%; in assay [3], 112%. The fluorescence slope in assay [4] is -0.451 (inactive); in assay [6], 0.005 (inactive). Besides, in assay [5], the NADPH fluorescence slope was 1.5e-05 (inactive).
With `[O-][n+]1c2c(nn1-c1ccccc1Cl)-c1nonc1CC2`, the cell count in assay [1] was found to be 593. In addition, the inhibition was -26.9% (inactive) in assay [1], -1.8% (inactive) in assay [3], 12% (inactive) in assay [7] and 5.67% (inactive) in assay [8]. The inhibition of aggregation in assay [2] was -16.7% (inactive). Also, the figures for the nuclei count in assay [2] and in assay [3] were 112% and 95%, respectively. Besides, the fluorescence slope in assay [4] was -0.351 (inactive); in assay [6], 0.00719 (inactive). Further, the NADPH fluorescence slope in assay [5] was -7.7e-05 (inactive).
On to `NC(=O)C1CCN(CC(=O)N2c3ccccc3CCc3ccccc32)CC1`, for which the cell count in assay [1] amounted to 409. The inhibition in assay [1] is -16.8% (inactive); in assay [3], -20.9% (inactive); in assay [7], 15.6% (inactive); in assay [8], 23.9% (inactive). In addition, the inhibition of aggregation in assay [2] is -2.8% (inactive). Further, the results for the nuclei count in assay [2] and in assay [3] were 107% and 154%, respectively. Besides, the figures for the fluorescence slope in assay [4] and in assay [6] were -0.587 (inactive) and 0.00441 (inactive), respectively. The NADPH fluorescence slope in assay [5] is -5.7e-05 (inactive).
As for `O=C(CN1C(=O)CCSc2ccccc21)Nc1ccc(F)cc1`, the cell count in assay [1] was 312. Further, the inhibition in assay [1] is 0.7% (inactive); in assay [3], -8.3% (inactive); in assay [7], -6.29% (inactive); in assay [8], 2.08% (inactive). Besides, the inhibition of aggregation in assay [2] is -6% (inactive). Besides, the nuclei count is 100% in assay [2] and 110% in assay [3]. In addition, the fluorescence slope is -0.473 (inactive) in assay [4] and 0.00664 (inactive) in assay [6]. Also, in assay [5], the NADPH fluorescence slope is 4.1e-05 (inactive).
As for `CCOC(=O)c1c(NC(=O)CSc2nnc(-c3cccnc3)o2)sc(C)c1C`, the cell count in assay [1] is 431. For the same molecule, the inhibition is -13.1% (inactive) in assay [1], -15% (inactive) in assay [3], 3.63% (inactive) in assay [7] and 16.6% (inactive) in assay [8]. Further, the inhibition of aggregation in assay [2] was 24.3% (inactive). The nuclei count was determined as 73.6% in assay [2] and 98.1% in assay [3]. Moreover, the fluorescence slope in assay [4] is -0.484 (inactive); in assay [6], 0.00591 (inactive). Further, in assay [5], the NADPH fluorescence slope is 4.4e-06 (inactive).

Usually inhibition stands for the relative decrease from the control value, in per cent.

For the origin of these results see PubChem BioAssay.
